Experimental data published in ChEMBL document CHEMBL1126888, “Peptide alpha-keto ester, alpha-keto amide, and alpha-keto acid inhibitors of calpains and other cysteine proteases” (J Med Chem, 1993).

Experiments:
Cathepsin B = Cathepsin B (Bos taurus, UniProt P07688); assay: Inhibition of alpha-keto esters towards cathepsin B at pH 5.2
Method in brief: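 Bovine cathepsin B in 20 mM sodium acetate pH 5.2, 0.5 mM dithiothreitol, 2% DMSO. Substrate Bz-Phe-Val-Arg-p-nitroanilide; p-nitroaniline release followed at 405 nm. Ki reported.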

Calpain 1 = Calpain 1 (Homo sapiens, UniProt P07384); assay: Inhibitory activity of alpha-keto esters towards calpain 1 at pH 8.0.; type: protein-complex assay
Method in brief: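 Calpain I purified from human erythrocytes; calpain II from rabbit muscle. Buffer: 25 mM Tris pH 8.0, 1 mM β-mercaptoethanol, 10 mM CaCl2, up to 5% DMSO. Substrate: Suc-Leu-Tyr-AMC at 1–3 mM, 70 nM final enzyme, started with enzyme. AMC fluorescence read at ex 380 / em 460 nm. Initial rates taken at 30–60 s at room temperature, with five or more inhibitor levels and two substrate levels. Ki from Dixon plots, triplicates.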

Papain = molecular target: T1, Papain (Carica papaya, UniProt P00784); assay: Inhibitory activity of alpha-ketoesters towards papain at pH 6.0
T1 sequence (P00784 whole entry): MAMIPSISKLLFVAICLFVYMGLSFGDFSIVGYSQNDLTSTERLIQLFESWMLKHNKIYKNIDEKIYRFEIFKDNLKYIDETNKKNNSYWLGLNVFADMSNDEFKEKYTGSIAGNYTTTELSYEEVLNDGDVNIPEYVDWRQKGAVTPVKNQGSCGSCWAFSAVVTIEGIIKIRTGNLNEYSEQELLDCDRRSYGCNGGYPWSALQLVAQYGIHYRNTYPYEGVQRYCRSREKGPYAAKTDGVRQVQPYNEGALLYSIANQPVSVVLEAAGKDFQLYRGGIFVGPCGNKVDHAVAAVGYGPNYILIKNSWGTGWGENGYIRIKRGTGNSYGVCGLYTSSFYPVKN
Method in brief: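 Papain in 100 mM K3PO4, 1 mM EDTA, 2.5 mM cysteine, pH 6.0, 2% DMSO. Substrate Bz-Arg-p-nitroanilide; p-nitroaniline release read at 405 nm. Ki reported.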

Rattus norvegicus = species on record: Rattus norvegicus; assay: Inhibitory potency against rat platelet membrane permeability at pH 7.35; type: functional
Method in brief: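 Rat platelets from cardiac-puncture blood (citrate-EDTA), gel-filtered in HEPES-Tyrode's pH 7.35, at 10^7/mL. Preincubated 5 min at room temperature with inhibitor from DMSO stocks (2% DMSO), then given 1 μM A23187 plus 2 mM Ca for 5 min. Pellets run on SDS-PAGE and western blotted for spectrin. Densitometry of the 150/155-kDa breakdown doublet gives IC50.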

Chain of Calpain 1 (P04632 whole entry): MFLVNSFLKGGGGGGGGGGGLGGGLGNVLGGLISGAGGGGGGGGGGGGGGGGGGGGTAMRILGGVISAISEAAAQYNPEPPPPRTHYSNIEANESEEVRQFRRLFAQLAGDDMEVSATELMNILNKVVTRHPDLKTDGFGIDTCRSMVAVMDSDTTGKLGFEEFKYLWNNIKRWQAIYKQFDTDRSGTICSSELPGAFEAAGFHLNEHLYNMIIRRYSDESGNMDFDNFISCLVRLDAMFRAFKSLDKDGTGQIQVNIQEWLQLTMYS
Chain of Calpain 1 (P07384 whole entry): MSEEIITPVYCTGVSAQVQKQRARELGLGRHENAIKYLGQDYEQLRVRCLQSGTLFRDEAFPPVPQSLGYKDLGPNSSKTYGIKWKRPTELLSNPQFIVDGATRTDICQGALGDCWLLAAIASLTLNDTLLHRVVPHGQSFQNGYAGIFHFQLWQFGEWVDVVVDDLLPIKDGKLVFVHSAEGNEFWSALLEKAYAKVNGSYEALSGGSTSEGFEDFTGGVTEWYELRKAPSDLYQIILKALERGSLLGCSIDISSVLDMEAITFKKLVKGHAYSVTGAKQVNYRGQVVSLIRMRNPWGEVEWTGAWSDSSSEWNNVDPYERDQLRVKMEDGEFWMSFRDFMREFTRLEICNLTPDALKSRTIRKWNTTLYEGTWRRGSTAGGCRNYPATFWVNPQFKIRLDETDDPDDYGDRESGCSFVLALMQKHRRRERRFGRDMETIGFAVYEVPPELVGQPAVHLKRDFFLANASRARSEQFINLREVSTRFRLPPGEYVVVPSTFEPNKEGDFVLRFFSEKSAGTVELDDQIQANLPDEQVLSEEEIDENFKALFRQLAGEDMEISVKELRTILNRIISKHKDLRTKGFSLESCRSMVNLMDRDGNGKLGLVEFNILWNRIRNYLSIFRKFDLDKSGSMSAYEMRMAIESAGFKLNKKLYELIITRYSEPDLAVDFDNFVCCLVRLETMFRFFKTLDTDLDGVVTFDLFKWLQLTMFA

| SMILES | Ki (Cathepsin B) [µM] | Ki (Calpain 1) [µM] | Ki (Papain) [µM] | IC50 (Rattus norvegicus) [µM] |
| --- | --- | --- | --- | --- |
| CCOC(=O)C(=O)C(CC)NC(=O)C(CC(C)C)NS(=O)(=O)c1ccc2ccccc2c1 (configuration not stated) | 19 |  |  |  |
| CCC(NC(=O)C(CC(C)C)NC(=O)OCc1ccccc1)C(=O)C(=O)NCC(C)c1ccccc1 (configuration not stated) |  | 0.32 |  | 27 |
| CCCCC(NC(=O)C(CC(C)C)NC(=O)OCc1ccccc1)C(=O)C(=O)OCC (configuration not stated) | 20 | 7 | 190 | 150 |
| CCCCCCCNC(=O)C(=O)C(CC)NC(=O)C(CC(C)C)NC(=O)OCc1ccccc1 (configuration not stated) | 14 | 0.096 |  |  |
| COC(=O)C(=O)C(Cc1ccccc1)NC(=O)C(CC(C)C)NC(=O)OCc1ccccc1 (configuration not stated) | > 100 |  |  |  |
| CC(C)CC(NC(=O)OCc1ccccc1)C(=O)NC(Cc1ccccc1)C(=O)C(N)=O (configuration not stated) | 32 | 1 |  |  |
| CCN(CC)C(=O)C(=O)C(Cc1ccccc1)NC(=O)C(CC(C)C)NC(=O)OCc1ccccc1 (configuration not stated) |  | 76 |  |  |
| CCOC(=O)C(=O)C(Cc1ccc(Cl)cc1)NC(=O)C(CC(C)C)NC(=O)OCc1ccccc1 (configuration not stated) | 50 | < 4 | 150 |  |
| CCOC(=O)C(=O)C(CCSC)NC(=O)C(CC(C)C)NC(=O)OCc1ccccc1 (configuration not stated) | 55 | 1 | 140 |  |
| CCCCOC(=O)C(=O)C(Cc1ccccc1)NC(=O)C(CC(C)C)NC(=O)OCc1ccccc1 (configuration not stated) | 15 | 5 | 15 |  |
| CCC(NC(=O)C(CC(C)C)NC(=O)OCc1ccccc1)C(=O)C(=O)OC (configuration not stated) | 17 |  |  | 280 |
| CCOC(=O)C(=O)C(CC)NC(=O)C(CC(C)C)NC(=O)C(c1ccccc1)c1ccccc1 (configuration not stated) |  | 0.1 |  | > 100 |
| CCOC(=O)C(=O)C(CC)NC(=O)C(CC(C)C)NC(=O)CCc1ccccc1 (configuration not stated) | 23 | 40 |  | 20 |
| CCCC(NC(=O)C(CC(C)C)NC(=O)OCc1ccccc1)C(=O)C(N)=O (configuration not stated) |  | 0.069 |  |  |
| CCC(NC(=O)C(CC(C)C)NC(=O)OCc1ccccc1)C(=O)C(=O)NCC1CCCCC1 (configuration not stated) |  | 0.68 |  | 66 |
| CCCC(NC(=O)C(CC(C)C)NC(=O)OCc1ccccc1)C(=O)C(=O)OCC (configuration not stated) | 25 | 1.4 | 150 | 100 |

| SMILES | Ki (Cathepsin B) [µM] | Ki (Calpain 1) [µM] | Ki (Papain) [µM] | IC50 (Rattus norvegicus) [µM] |
| --- | --- | --- | --- | --- |
| CCOC(=O)C(=O)C(CC)NC(=O)C(CC(C)C)NC(=O)OCc1ccccc1 (configuration not stated) | 30 | 4.5 | 220 | 300 |
| CCOC(=O)C(=O)C(CC)NC(=O)C(CC(C)C)NC(=O)CCCc1ccccc1 (configuration not stated) | 23 |  |  | 20 |
| CCC(=O)C(=O)[C@H](CC)NC(=O)[C@H](CC(C)C)NC(=O)[C@H](CC(C)C)NC(=O)OCc1ccccc1 | 22 | 1.8 |  | 40 |
| CCOC(=O)C(=O)[C@H](Cc1ccccc1)NC(=O)[C@H](CC(C)C)NC(=O)[C@H](CC(C)C)NC(=O)OCc1ccccc1 | 42 | 1.4 | 15 |  |
| CCOC(=O)C(=O)[C@H](CC)NC(=O)[C@H](CC(C)C)NC(=O)[C@H](CC(C)C)NS(=O)(=O)c1ccc(C)cc1 | 69 | 33 |  | 30 |
| CCOC(=O)C(=O)[C@H](CC)NC(=O)[C@H](CC(C)C)NC(=O)[C@H](CC(C)C)NS(=O)(=O)c1ccc2ccccc2c1 | 25 | 16 |  | 100 |
| CCOC(=O)C(=O)[C@H](CC)NC(=O)[C@H](CC(C)C)NC(=O)[C@H](CC(C)C)NC(=O)c1ccc2ccccc2c1 |  | 1.3 |  | 78 |
| CC(C)CC(NC(=O)OCc1ccccc1)C(=O)NC(Cc1ccccc1)C(=O)C(=O)OCc1ccccc1 (configuration not stated) | 45 | 3.4 | 45 |  |
| CCC(NC(=O)C(CC(C)C)NC(=O)OCc1ccccc1)C(=O)C(=O)N(CC)CC (configuration not stated) | 270 |  |  |  |
| CCCCCCCCCNC(=O)C(=O)C(CC)NC(=O)C(CC(C)C)NC(=O)OCc1ccccc1 (configuration not stated) | 150 | 0.12 |  |  |
| CCOC(=O)C(=O)C(CC)NC(=O)C(CC(C)C)NC(=O)C(CC)Oc1ccccc1 (configuration not stated) | 14 | 20 |  | 22 |
| CCOC(=O)C(=O)C(CC)NC(=O)C(CC(C)C)NC(=O)CCC(C)Cc1ccccc1 (configuration not stated) | 24 |  |  |  |
| CCC(NC(=O)C(CC(C)C)NC(=O)OCc1ccccc1)C(=O)C(=O)N(CC)Cc1ccccc1 (configuration not stated) | > 400 |  |  |  |
| CCOC(=O)C(=O)C(Cc1ccccc1)NC(=O)C(CC(C)C)NC(=O)OCc1ccccc1 (configuration not stated) | 340 | 1.8 | 75 | 200 |
| CCC(NC(=O)C(CC(C)C)NC(=O)OCc1ccccc1)C(=O)C(=O)N(Cc1ccccc1)Cc1ccccc1 (configuration not stated) | 31 | > 5 |  |  |
| CCCCNC(=O)C(=O)C(CC)NC(=O)C(CC(C)C)NC(=O)OCc1ccccc1 (configuration not stated) | 13 | 0.2 | 93 | 35 |

The remaining compounds from weak to strong by Ki (Cathepsin B), led by results:

| Ki (Cathepsin B) [µM] | Ki (Calpain 1) [µM] | Ki (Papain) [µM] | IC50 (Rattus norvegicus) [µM] | SMILES |
| --- | --- | --- | --- | --- |
| 9.3 | 0.052 | 100 | 100 | CC(C)CC(NC(=O)OCc1ccccc1)C(=O)NC(Cc1ccccc1)C(=O)C(=O)NCCc1ccccc1 (configuration not stated) |
| 8 |  |  | 70 | CCCNC(=O)C(=O)C(CC)NC(=O)C(CC(C)C)NC(=O)OCc1ccccc1 (configuration not stated) |
| 7.5 |  |  |  | CCOC(=O)C(=O)C(CC)NC(=O)C(CC(C)C)NC(=O)CCCCc1ccccc1 (configuration not stated) |
| 6 | 0.2 | 45 | 22 | CCNC(=O)C(=O)C(Cc1ccccc1)NC(=O)C(CC(C)C)NC(=O)OCc1ccccc1 (configuration not stated) |
| 5 |  |  |  | CCCCCCCCCCNC(=O)C(=O)C(CC)NC(=O)C(CC(C)C)NC(=O)OCc1ccccc1 (configuration not stated) |
| 4.6 |  |  | > 300 | CC(C)CC(NC(=O)OCc1ccccc1)C(=O)NC(Cc1ccccc1)C(=O)C(=O)NCc1ccccc1 (configuration not stated) |
| 4.5 | 0.0085 | 7 | 100 | CC(C)CC(NC(=O)OCc1ccccc1)C(=O)NC(Cc1ccccc1)C(=O)C(=O)O (configuration not stated) |
| 4 | 9.5 | 40 | 100 | CCC(NC(=O)C(CC(C)C)NC(=O)OCc1ccccc1)C(=O)C(=O)OCc1ccccc1 (configuration not stated) |
| 4 | 4 |  | 28 | CCC(NC(=O)C(CC(C)C)NC(=O)OCc1ccccc1)C(=O)C(=O)NCC(C)C (configuration not stated) |
| 4 | 1.8 | 10 | 28 | CCCCOC(=O)C(=O)C(CC)NC(=O)C(CC(C)C)NC(=O)OCc1ccccc1 (configuration not stated) |
| 4 | 0.08 |  | 22 | CC(C)CNC(=O)C(=O)C(Cc1ccccc1)NC(=O)C(CC(C)C)NC(=O)OCc1ccccc1 (configuration not stated) |
| 3.4 | 0.28 | 190 | 89 | CCC(NC(=O)C(CC(C)C)NC(=O)OCc1ccccc1)C(=O)C(N)=O (configuration not stated) |
| 3.3 | 0.21 |  | 40 | CCCC(NC(=O)C(CC(C)C)NC(=O)OCc1ccccc1)C(=O)C(=O)NCC (configuration not stated) |
| 3 | 15 |  | 31 | CCCNC(=O)C(=O)C(Cc1ccccc1)NC(=O)C(CC(C)C)NC(=O)OCc1ccccc1 (configuration not stated) |
| 3 | 0.16 |  |  | CCC(NC(=O)C(CC(C)C)NC(=O)OCc1ccccc1)C(=O)C(=O)NCC(c1ccccc1)c1ccccc1 (configuration not stated) |
| 3 | 0.5 |  | 38 | CCCCNC(=O)C(=O)C(Cc1ccccc1)NC(=O)C(CC(C)C)NC(=O)OCc1ccccc1 (configuration not stated) |
| 2.6 | 0.32 |  | 200 | CCCCCCCCNC(=O)C(=O)C(CC)NC(=O)C(CC(C)C)NC(=O)OCc1ccccc1 (configuration not stated) |
| 2.4 | 0.25 | 93 | 100 | CCNC(=O)C(=O)C(CC)NC(=O)C(CC(C)C)NC(=O)OCc1ccccc1 (configuration not stated) |
| 1.5 | 0.075 | 13.5 | 100 | CCC(NC(=O)C(CC(C)C)NC(=O)OCc1ccccc1)C(=O)C(=O)O (configuration not stated) |
| 1.3 | 0.2 | 38 | 50 | CCC(NC(=O)C(CC(C)C)NC(=O)OCc1ccccc1)C(=O)C(=O)NCCc1ccccc1 (configuration not stated) |
| 1.3 | 0.2 | 38 | 50 | CCC(NC(=O)C(CC(C)C)NC(=O)OCc1ccccc1)C(=O)C(=O)NCc1ccccc1 (configuration not stated) |
| 1.2 | 0.32 |  |  | CCC(NC(=O)C(CC(C)C)NC(=O)OCc1ccccc1)C(=O)C(=O)NCCCCc1ccccc1 (configuration not stated) |
| 0.5 | 2 |  |  | CCC(C)NC(=O)C(=O)C(CC)NC(=O)C(CC(C)C)NC(=O)OCc1ccccc1 (configuration not stated) |
| 0.4 |  |  | > 300 | CCOC(=O)C(=O)C(CC)NC(=O)C(CC(C)C)NC(=O)OCC(C)C (configuration not stated) |
| 0.2 | 0.8 |  | 100 | CCC(NC(=O)C(CC(C)C)NC(=O)OCc1ccccc1)C(=O)C(=O)NCCCc1ccccc1 (configuration not stated) |
